Laboratory results: ChEMBL document CHEMBL4825662 (J Med Chem, 2021)
≈ marks a conversion by molar mass, not a printed value.

Tests used:
[1] = Cmax in Sprague-Dawley rat at 5 mg/kg, po administered via gavage measured after 0.02 to 24 hrs by tandem liquid chromatography/mass spectrometry; format: ADME, organism-based; parameters: route oral, dose 5 mg/kg, time upper 24 hrs, time lower 0.02 hrs; settings: in vivo
Outline: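 Male Sprague–Dawley rats weighing 200–250 g, 3 per route, were used. The i.v. bolus was 1 mg/kg at 1 mg/mL in 40:60 dimethylacetamide/saline. Oral gavage doses were 5 or 10 mg/kg at 5 mg/mL in 1% methyl cellulose with 0.1% Tween 80. Heparinized blood was taken at 0.02–24 h (ten time points). Plasma was analyzed by LC-MS/MS after acetonitrile precipitation.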

[2] = Tmax in Sprague-Dawley rat at 10 mg/kg, po measured after 0.02 to 24 hrs by UHPLC-TOF method; format: ADME, organism-based; settings: Sprague-Dawley, in vivo, time 0.02-24 hrs, read-out: Tmax
[3] = Apparent permeability across apical to basolateral side in MDCK-MDR1 cells at 10 uM measured at 60 mins by LC-MS/MS analysis; format: ADME, cell-based, Canis lupus familiaris; settings: dog, MDCK-MDR1
[4] = Half life in Sprague-Dawley rat at 10 mg/kg, po measured after 0.25 to 24 hrs by UHPLC-TOF method; format: ADME, organism-based; settings: in vivo, time 0.25-24 hrs
[5] = Cmax in Sprague-Dawley rat at 10 mg/kg, po measured after 0.02 to 24 hrs by UHPLC-TOF method; format: ADME, organism-based; parameters: route oral, dose 10 mg/kg, time 0.02-24 hrs; settings: in vivo
[6] = Clearance in CD1 mouse at 1 mg/kg, iv measured after 0.083 to 24 hrs by UHPLC-TOF method; format: ADME, organism-based; settings: in vivo, time 0.083-24 hrs
[7] = Intrinsic clearance in Sprague-Dawley rat liver microsomes preincubated followed by NADPH addition and measured up to 45 mins by LC-MS/MS analysis; format: ADME, Microsome
[8] = Cmax in CD1 mouse at 5 mg/kg, po measured after 0.03 to 24 hrs by UHPLC-TOF method; format: ADME, organism-based; parameters: route oral, time upper 24 hrs, time lower 0.03 hrs, dose 5 mg/kg; settings: in vivo
[9] = Intrinsic clearance in Beagle dog liver microsomes preincubated followed by NADPH addition and measured up to 45 mins by LC-MS/MS analysis; format: ADME, Canis lupus familiaris, Microsome
[10] = Oral bioavailability in CD1 mouse at 5 mg/kg measured after 0.03 to 24 hrs by UHPLC-TOF method; format: ADME, organism-based; settings: in vivo, time 0.03-24 hrs
Outline: (§1)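 Male CD-1 mice, acclimatized and individually housed, dosed IV and PO as amorphous-solid suspension. Terminal cardiac-puncture blood into heparinized tubes on wet ice, centrifuged at 4 °C within 15 min; plasma snap-frozen at −20 °C. IV arm sampled 2 min–24 h, oral arm 5 min–24 h. Plasma analysed by UHPLC-quadrupole-TOF MS.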

[11] = Cytotoxicity against human HepG2 cells by MTT assay; format: cell-based
Outline: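 Viability was assessed by MTT after culture with compound at 0.01 nM to 100 μM, run in parallel with plaque reduction assays. Values are the average of at least two testing occasions.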

[12] = Half life in CD1 mouse at 1 mg/kg, iv measured after 0.03 to 24 hrs by UHPLC-TOF method; format: ADME, organism-based; settings: in vivo, time 0.03-24 hrs
[13] = Intrinsic clearance in human liver microsomes preincubated followed by NADPH addition and measured up to 45 mins by LC-MS/MS analysis; format: ADME, Microsome
[14] = Tmax in CD1 mouse at 5 mg/kg, po measured after 0.083 to 24 hrs by UHPLC-TOF method; format: ADME, organism-based; settings: in vivo, time 0.083-24 hrs; outline: as §1
[15] = Volume of distribution at steady state in Sprague-Dawley rat at 1 mg/kg, iv administered […] measured after 0.02 to 24 hrs by tandem liquid chromatography/mass spectrometry; format: ADME, organism-based; settings: in vivo, time 0.02-24 hrs, read-out: Vdss
Outline: (§2)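 Male Sprague–Dawley rats (200–250 g), 3 per route. IV bolus at 1 mg/kg, 1 mg/mL in 40:60 dimethylacetamide/saline; oral gavage at 5 or 10 mg/kg, 5 mg/mL in 1% methyl cellulose, 0.1% Tween 80 in water. Serial blood at 0.02–24 h (ten points) into heparin, spun at 4 °C, plasma frozen; acetonitrile protein precipitation, ESI LC-MS/MS with matrix curve and internal standards.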

[16] = Apparent permeability across basolateral side to apical side in MDCK-MDR1 cells at 10 uM measured at 60 mins by LC-MS/MS analysis; format: ADME, cell-based, Canis lupus familiaris; settings: dog
[17] = Clearance in Sprague-Dawley rat at 1 mg/kg, iv administered […] measured after 0.02 to 24 hrs by tandem liquid chromatography/mass spectrometry; format: ADME, organism-based; settings: in vivo, time 0.02-24 hrs
Human orthopneumovirus = test: Antiviral activity against Respiratory syncytial virus A2 infected in human Huh7 cells by Plaque reduction assay; format: functional, organism-based; settings: A2, Huh-7
Outline: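 Huh-7 cells were infected with RSV strain A2 in the presence of compound. Values are the average of at least two testing occasions.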

[18] = Efflux ratio of apparent permeability in MDCK-MDR1 cells at 10 uM measured at 60 mins by LC-MS/MS analysis; format: ADME, cell-based, Canis lupus familiaris; settings: dog, MDCK-MDR1
[19] = Thermodynamic solubility in PBS at 1 to 100 uM at pH 7.4 by HPLC-UV method; format: physicochemical; settings: dose 1-100 µM, read-out: Therm_solubility
[20] = Oral bioavailability in Sprague-Dawley rat at 10 mg/kg administered via gavage measured after 0.02 to 24 hrs by tandem liquid chromatography/mass spectrometry; format: ADME, organism-based; settings: in vivo, time 0.02-24 hrs; outline: as §2
[21] = Volume of distribution at steady state in CD1 mouse at 1 mg/kg, iv measured after 0.083 to 24 hrs by UHPLC-TOF method; format: ADME, organism-based; settings: in vivo, time 0.083-24 hrs, read-out: Vdss; outline: as §1

Cmax [1]: 44.3 ng/mL | Tmax [2]: 2.1 h | Papp A→B at 1 h, 10 µM [3]: 0.4 ×10⁻⁶ cm/s | half-life [4]: 0.8 h | Cmax [5]: 44.3 ng/mL | clearance [6]: 76 mL/min/kg | Microsomal intrinsic clearance [7]: 0.7 µL/min | Cmax [8]: 110 ng/mL | intrinsic clearance [9]: 2 µL/min | bioavailability [10]: 12.9% | half-life [12]: 2.4 h | intrinsic clearance (CLint) [13]: 2.9 µL/min | Tmax [14]: 2 h | Vd [15]: 11 L/kg | Papp B→A at 1 h, 10 µM [16]: 2.7 ×10⁻⁶ cm/s | clearance [17]: 209 mL/min/kg | EC50 (Human orthopneumovirus): 2.3 nM | efflux ratio at 1 h, 10 µM [18]: 7.5 | solubility thermodynamic [19]: 1180 µM (≈ 526 µg/mL) | bioavailability [20]: 13.8% | Vd [21]: 11.3 L/kg
Structure (SMILES): NCc1ccc2c(c1)nc(CN1C(=O)C3(CC3)c3cccc(F)c31)n2CCCC(F)(F)F
CC50 [11]: > 25000 nM
